Test results from ChEMBL document CHEMBL1156597, “Structure-activity relationship of kahalalide F synthetic analogues” (J Med Chem, 2008).

Legend:
[1] = test system: PANC-1; assay: Cytotoxicity against human PANC1 cells after 48 hrs by SRB assay; assay type: functional; conditions: PANC-1, 48 h; for CC50: read-out: LC50 (the source's name)
In short: (§1)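 Cells grown in RPMI 1640 with 10% FBS and penicillin/streptomycin at 37 °C and 5% CO₂, trypsinized, then seeded at 5 × 10³/well. After 18 h drug-free attachment, samples in DMSO/EtOH/PBS (0.5:0.5:99) were added for 48 h continuous exposure. Cells were fixed with cold TCA (1 h, 4 °C) and stained with SRB (10 min). Tris-solubilized stain read at 490 nm. Triplicate wells, mean ± SD; GI₅₀ derived.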

[2] = test system: LoVo; assay: Cytotoxicity against human LoVo cells after 48 hrs by SRB assay; assay type: functional; conditions: for CC50: read-out: LC50 (the source's name)
[3] = test system: K562; assay: Cytotoxicity against human K562 cells after 48 hrs by SRB assay; assay type: functional; conditions: K562, 48 h, read-out: LC50 (the source's name); in short: as §1
[4] = Cytotoxicity against human IGROV cells after 48 hrs by SRB assay; assay type: functional; conditions: for CC50: read-out: LC50 (the source's name); in short: as §1
[5] = test system: SK-BR-3; assay: Cytotoxicity against human SKBR3 cells after 48 hrs by SRB assay; assay type: functional; conditions: SK-BR-3, 48 h; for CC50: read-out: LC50 (the source's name); in short: as §1
[6] = test system: HeLa; assay: Cytotoxicity against human HeLa cells after 48 hrs by SRB assay; assay type: functional; conditions: for CC50: read-out: LC50 (the source's name); in short: as §1
[7] = test system: A549; assay: Cytotoxicity against human A549 cells after 48 hrs by SRB assay; assay type: functional, cell-based; conditions: Homo sapiens, A549, 48 h; in short: as §1
[8] = Cytotoxicity against human IGROV-ET cells after 48 hrs by SRB assay; assay type: functional; conditions: for CC50: read-out: LC50 (the source's name); in short: as §1
[9] = test system: DU-145; assay: Cytotoxicity against human DU145 cells after 48 hrs by SRB assay; assay type: functional, cell-based; conditions: Homo sapiens, DU-145, 48 h; for CC50: read-out: LC50 (the source's name); in short: as §1
[10] = test system: SK-MEL-28; assay: Cytotoxicity against human SK-MEL-28 cells after 48 hrs by SRB assay; assay type: functional, cell-based; conditions: Homo sapiens, SK-MEL-28, 48 h; for CC50: read-out: LC50 (the source's name); in short: as §1
[11] = test system: LNCaP; assay: Cytotoxicity against human LNcaP cells after 48 hrs by SRB assay; assay type: functional; conditions: for CC50: read-out: LC50 (the source's name); in short: as §1
[12] = Cytotoxicity against human HeLa-APL cells after 48 hrs by SRB assay; assay type: functional; in short: as §1
[13] = test system: HT-29; assay: Cytotoxicity against human HT29 cells after 48 hrs by SRB assay; assay type: functional, cell-based; conditions: Homo sapiens, HT-29, 48 h; read-out: LC50 (the source's name); in short: as §1
[14] = test system: LoVo; assay: Cytotoxicity against human doxorubicin resistant LoVo cells after 48 hrs by SRB assay; assay type: functional; in short: as §1

SMILES	CC50 [1] [nM]	CC50 [2] [nM]	CC50 [3] [nM]	CC50 [4] [nM]	CC50 [5] [nM]	CC50 [6] [nM]	GI50 [7] [nM]	LC50 [7] [nM]	GI50 ([7]; read-out: GI50) [nM]	CC50 [8] [nM]	CC50 [9] [nM]	GI50 [10] [nM]	GI50 ([10]; read-out: GI50) [nM]	CC50 [10] [nM]	CC50 [11] [nM]	LC50 (concentration giving 50% net cell kill) [12] [nM]	CC50 [13] [nM]	GI50 [2] [nM]	TGI [2] [nM]	GI50 [4] [nM]	other results
C/C=C1\NC(=O)[C@H](Cc2ccccc2)NC(=O)[C@@H](C(C)C)NC(=O)[C@@H]([C@H](C)CC)NC(=O)[C@H](NC(=O)[C@H](NC(=O)[C@H](CCCN)NC(=O)[C@H]2CCCN2C(=O)[C@H](NC(=O)[C@@H](NC(=O)[C@@H](NC(=O)[C@H](NC(=O)CCCCCCCCCCCCCCCCCCC)C(C)C)[C@@H](C)O)C(C)C)C(C)C)[C@H](C)CC)[C@H](C)OC(=O)[C@H](C(C)C)NC1=O	423	960	910	1230	865	477	850	383	1880	1210	2030	905	1890	432	296	2030	877	–	–	–	–
C/C=C1\NC(=O)[C@H](Cc2ccccc2)NC(=O)[C@@H](C(C)C)NC(=O)[C@@H]([C@H](C)CC)NC(=O)[C@H](NC(=O)[C@H](NC(=O)[C@H](CCCN)NC(=O)[C@H]2CCCN2C(=O)[C@H](NC(=O)[C@@H](NC(=O)[C@@H](NC(=O)[C@H](NC(=O)c2ccc(C(F)(F)F)cc2)C(C)C)[C@@H](C)O)C(C)C)C(C)C)[C@H](C)CC)[C@H](C)OC(=O)[C@H](C(C)C)NC1=O	2430	286	2340	321	223	601	254	473	202	294	800	823	839	809	799	717	76.5	253	268	236	GI50 [1]: 1840 nM; TGI [1]: 2260 nM; GI50 ([4]; read-out: GI50): 247 nM; TGI [5]: 289 nM; GI50 ([5]; read-out: GI50): 303 nM; GI50 [6]: 348 nM; TGI [6]: 526 nM; GI50 [8]: 223 nM; GI50 ([8]; read-out: GI50): 140 nM; GI50 [9]: 685 nM; GI50 ([9]; read-out: GI50): 310 nM; GI50 [11]: 341 nM; TGI [11]: 621 nM; GI50 [12]: 519 nM; TGI [12]: 665 nM
C/C=C1\NC(=O)[C@H](Cc2ccccc2)NC(=O)[C@@H](C(C)C)NC(=O)[C@@H]([C@H](C)CC)NC(=O)[C@H](NC(=O)[C@H](NC(=O)[C@H](CCCN)NC(=O)[C@H]2CCCCN2C(=O)[C@H](NC(=O)[C@@H](NC(=O)[C@@H](NC(=O)[C@H](NC(=O)CC[C@@H](C)CC)C(C)C)[C@@H](C)O)C(C)C)C(C)C)[C@H](C)CC)[C@H](C)OC(=O)[C@H](C(C)C)NC1=O	2020	678	2160	487	–	1080	–	6720	8000	483	1300	–	1590	1360	1310	978	447	2250	2340	786	GI50 ([4]; read-out: GI50): 1390 nM; GI50 [6]: 3080 nM; TGI [6]: 2660 nM; TGI [7]: 8700 nM; GI50 [8]: 632 nM; GI50 ([8]; read-out: GI50): 894 nM; TGI [10]: 1470 nM; GI50 [12]: 1510 nM; TGI [12]: 1450 nM; GI50 [14]: 1220 nM; TGI [14]: 1820 nM; CC50 ([14]; read-out: LC50 (the source's name)): 1700 nM
